According to ChEMBL document CHEMBL4130344, “Substituted arylsulphonamides as inhibitors of perforin-mediated lysis” (Eur J Med Chem, 2017):

Test: Metabolic stability in human liver microsomes assessed as parent compound remaining at 3 uM after 30 mins by LC-MS/MS method
Type: ADME, microsome
Settings: read-out: Stability
In short: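 Compounds were tested as sodium salts. The read-out was the percentage of parent compound remaining after 30 min exposure to human microsomes.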

| Compound | remaining at 0.5 h, 3 µM |
| --- | --- |
| CN1Cc2cc(-c3ccc(-c4cncc(NS(=O)(=O)c5ccc([N+](=O)[O-])cc5)c4)s3)ccc2C1=O | 39% |
| CN1Cc2cc(-c3ccc(-c4cncc(NS(=O)(=O)c5c(F)cc(F)cc5F)c4)s3)ccc2C1=O | 63% |
| CN1Cc2cc(-c3ccc(-c4cncc(NS(=O)(=O)c5ccc(C#N)cc5)c4)s3)ccc2C1=O | 52% |

Next, values leading:

| remaining at 0.5 h, 3 µM | Compound |
| --- | --- |
| 14% | CN1Cc2cc(-c3ccc(-c4cncc(NS(=O)(=O)c5ccccc5C(F)(F)F)c4)s3)ccc2C1=O |
| 57% | CN1Cc2cc(-c3ccc(-c4cncc(NS(=O)(=O)c5cccc(C(F)(F)F)c5)c4)s3)ccc2C1=O |
